Columns and labels:
[1] = species: Canis familiaris; test: Mean effective dose required to suppress ventricular ectopic rate in dog greater than or equal to 25% for a minimum duration of 10 min; type: functional; settings: Canis lupus familiaris, Cardiac ventricle, read-out: MED
[2] = molecular target: T1, Muscarinic acetylcholine receptor (Rattus norvegicus) (UniProt P08482+P08483+P08485+P08911+P10980); test: Ratio of Muscarinic acetylcholine receptor affinity (IC50) of test compound to that of disopyramide; 1/6; type: protein assay
[3] = molecular target: T1, Muscarinic acetylcholine receptor (Rattus norvegicus); test: Ratio of Muscarinic acetylcholine receptor affinity (IC50) of test compound to that of disopyramide; 1/2; type: protein assay
[4] = molecular target: T1, Muscarinic acetylcholine receptor (Rattus norvegicus); test: (§1) Ratio of Muscarinic acetylcholine receptor affinity (IC50) of test compound to that of disopyramide; type: protein assay
[5] = species: Canis familiaris; test: Mean effective dose required to suppress ventricular ectopic rate in dog greater than or equal to 25% for a minimum duration of 10 min; Side effects; type: functional, organism-based; settings: Canis lupus familiaris; Cardiac ventricle
[6] = molecular target: T1, Muscarinic acetylcholine receptor (Rattus norvegicus); test: Ratio of Muscarinic acetylcholine receptor affinity (IC50) of test compound to that of disopyramide; 1/24; type: protein assay
[7] = system: Canis familiaris; test: Myocardial depression determined by monitoring the maximum rate of rise of left ventricular pressure in dog at 9 mg/kg dose; type: functional, Canis lupus familiaris, Heart left ventricle
Method in brief: (§2)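 Closed-chest anesthetized dogs given compound intravenously at the stated dose; myocardial depression taken as percent decrease in maximum rate of rise of left ventricular pressure (max dP/dt), mean ± standard error of the mean over the dogs tested. ≤25% depression at the mean effective antiarrhythmic dose was deemed acceptable.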

[8] = molecular target: T1, Muscarinic acetylcholine receptor (Rattus norvegicus); test: Ratio of Muscarinic acetylcholine receptor affinity (IC50) of test compound to that of disopyramide; 1/4; type: protein assay
[9] = system: Canis familiaris; test: Myocardial depression determined by monitoring the maximum rate of rise of left ventricular pressure in dog at 3 mg/kg dose; type: functional, Canis lupus familiaris, Heart left ventricle; method in brief: as §2
[10] = molecular target: T1, Muscarinic acetylcholine receptor (Rattus norvegicus); test: Ratio of Muscarinic acetylcholine receptor affinity (IC50) of test compound to that of disopyramide; 1/16; type: protein assay
[11] = molecular target: T1, Muscarinic acetylcholine receptor (Rattus norvegicus); test: as §1; type: protein assay; remark: listed apart in the source
Method in brief: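 Muscarinic receptor binding by displacement of [³H]QNB, test compound at three to six concentrations in triplicate. IC50 from log probit analysis. Value expressed as IC50(test)/IC50(disopyramide).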

[12] = system: Canis familiaris; test: Myocardial depression determined by monitoring the maximum rate of rise of left ventricular pressure in dog at 10 mg/kg dose; type: functional, Canis lupus familiaris, Heart left ventricle
[13] = species: Canis familiaris; test: Mean effective dose required to suppress ventricular ectopic rate in dog greater than or equal to 25% for a minimum duration of 10 min; Lethal; type: functional; settings: Canis lupus familiaris, Cardiac ventricle, read-out: MED

Compound `CC(C)N(CCC1(c2ccccc2)CC2CCCCN2C1=O)C(C)C.Cl` (centres undefined) has a minimal effective dose [1] of 10 mg/kg and a Ratio [2] of 0.167.

With `CC(C)N(CCC1(c2ccccc2Cl)CC2CCCCN2C1=O)C(C)C` (centres undefined) the Ratio [3] was 0.5, the Ratio [4] was 1 and the MED [5] was “Side effects”. For the same compound, the minimal effective dose [1] was 3.5 mg/kg.

`CC(=O)N(CCC(CCN1CCCCC1)(C(N)=O)c1ccccc1Cl)C(C)C` (centres undefined) [BIDISOMIDE] gave a Ratio [6] of 0.0417, a Decrease [7] of 20% and a minimal effective dose [1] of 9 mg/kg.

For `CC(C)N(CCC(CCC1CCCCN1)(C(N)=O)c1ccccc1Cl)C(C)C` (centres undefined), the Ratio [8] was 0.25 and the minimal effective dose [1] was 12.5 mg/kg.

Compound `CC(C)N(CCC1(c2ccc(-c3ccccc3)cc2)CC2CCCCN2C1=O)C(C)C` (centres undefined) has a Decrease [9] of 35%, a Ratio [10] of 0.0625 and a minimal effective dose [1] of 3 mg/kg.

`CC(C)N(CCC(C(N)=O)(c1ccccc1)c1ccccn1)C(C)C` (centres undefined) [DISOPYRAMIDE] gave a Ratio [11] of 1, a Decrease [12] of 56% and a minimal effective dose [1] of 10 mg/kg.

`CC(C)N(CCC(CCN1CCCCC1)(C(N)=O)c1ccccc1Cl)C(=O)c1ccccc1` (centres undefined) showed a minimal effective dose [13] of 5 mg/kg and a minimal effective dose [1] of 2 mg/kg.

Reference: ChEMBL document CHEMBL1124007, “Synthesis and structure-activity relationships of a new series of antiarrhythmic agents: monobasic derivatives of disobutamide” (1988)
